Measured values as given in ChEMBL document CHEMBL4706489, “Hydrogen sulfide releasing oridonin derivatives induce apoptosis through extrinsic and intrinsic pathways” (Eur J Med Chem, 2020).
Calls of active or inactive are those of the source. The rule behind the calls is not given here.

Experiments:
K562 [1] = experiment: Induction of apoptosis in human K562 cells assessed as necrotic cells at 2 uM after 48 hrs by annexin V FITC and propidium iodide staining based flow cytometric analysis (reference value: 0.69%); assay type: functional
K562 [2] = experiment: Antiproliferative activity against human K562 cells assessed as reduction in cell viability after 72 hrs by MTT assay; conditions: K562, 72 h
K562 [3] = experiment: Induction of apoptosis in human K562 cells assessed as viable cells at 1 uM after 48 hrs by annexin V FITC and propidium iodide staining based flow cytometric analysis (reference value: 96.76%); assay type: functional; conditions: read-out: Activity
HepG2 [4] = experiment: Induction of apoptosis in human HepG2 cells assessed as late apoptotic cells at 2 uM after 48 hrs by annexin V FITC and propidium iodide staining based flow cytometric analysis (reference value: 3.17%); assay type: functional
K562 [5] = experiment: Induction of apoptosis in human K562 cells assessed as necrotic cells at 0.5 uM after 48 hrs by annexin V FITC and propidium iodide staining based flow cytometric analysis (reference value: 0.69%); assay type: functional
K562 [6] = experiment: Induction of apoptosis in human K562 cells assessed as late apoptotic cells at 2 uM after 48 hrs by annexin V FITC and propidium iodide staining based flow cytometric analysis (reference value: 0.42%); assay type: functional
HepG2 [7] = experiment: Induction of mitochondrial membrane potential loss in human HepG2 cells after 48 hrs by JC1 staining based flow cytometric analysis; assay type: functional, cell-based; conditions: dose 0.5-2 µM
Method in brief: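 K562 and HepG2 cells in 6-well plates were exposed for 48 h at 0, 0.50, 1.0 and 2.0 µM, with DMSO vehicle control. After trypsinization, cells were stained with JC-1 (0.5 mg/mL) at 37 °C in darkness for 30 min, then washed with PBS. Membrane potential was read by flow cytometry. Mean ± SD, three independent experiments.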

K562 [8] = experiment: Induction of cell cycle arrest in human K562 cells assessed as accumulation at G2 phase at 1 uM after 48 hrs by propidium iodide staining based flow cytometric analysis (reference value: 10.96 to 12.03%); assay type: functional
K562 [9] = experiment: Induction of apoptosis in human K562 cells after 48 hrs by annexin V FITC and propidium iodide staining based flow cytometric analysis; conditions: dose 0.5-2 µM
K562 [10] = experiment: Induction of apoptosis in human K562 cells assessed as late apoptotic cells at 1 uM after 48 hrs by annexin V FITC and propidium iodide staining based flow cytometric analysis (reference value: 0.42%); assay type: functional
HepG2 [11] = experiment: Induction of cell cycle arrest in human HepG2 cells assessed as accumulation at S phase at 2 uM after 48 hrs by propidium iodide staining based flow cytometric analysis (reference value: 33.22 to 33.58%); assay type: functional
K562 [12] = experiment: Induction of apoptosis in human K562 cells assessed as chromatin shrinking after 24 to 48 hrs by Hoechst 33258 staining based fluorescence microscopic method; assay type: functional, cell-based; conditions: dose 1-4 µM, time 24-48 hrs
Method in brief: (§1)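 K562 cells were exposed to 1.0, 2.0 or 4.0 test agent, with DMSO as vehicle control, for 24 h and 48 h. They were harvested, washed twice in PBS and stained with Hoechst 33258 (0.5 mg/mL in PBS) for 30 min in darkness. Slides were viewed by fluorescence microscopy with a DAPI filter. Three random fields of about 200 nuclei per sample were scored as % apoptotic nuclei. Three independent experiments.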

K562 [13] = experiment: Induction of apoptosis in human K562 cells assessed as decrease in C-IAP2 protein expression at 1 uM after 24 hrs by chemiluminescence based apoptosis array method; assay type: functional, cell-based
Method in brief: (§2)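 K562 cells were treated with 1 test agent for 24 h. Diluted total-cell lysates were applied to a human apoptosis antibody array covering 35 apoptosis-related proteins for 24 h. Unbound protein was washed off, and arrays were probed with a biotinylated detection antibody for 1 h. Relative expression was read from chemiluminescent signal by digital imaging.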

K562 [14] = experiment: Induction of apoptosis in human K562 cells assessed as nuclear fragmentation after 24 to 48 hrs by Hoechst 33258 staining based fluorescence microscopic method; assay type: functional, cell-based; conditions: dose 1-4 µM, time 24-48 hrs; method in brief: as §1
K562 [15] = experiment: Induction of apoptosis in human K562 cells assessed as increase in cleaved caspase-3 at 1 uM after 24 hrs by chemiluminescence based apoptosis array method; assay type: functional, cell-based; method in brief: as §2
L02 = experiment: Cytotoxicity against human L02 cells assessed as cell viability after 72 hrs by MTT assay; conditions: L02, 72 h
K562 [16] = experiment: Induction of cell cycle arrest in human K562 cells assessed as accumulation at G2 phase at 0.5 uM after 48 hrs by propidium iodide staining based flow cytometric analysis (reference value: 10.96 to 12.03%); assay type: functional
HepG2 [17] = experiment: Induction of apoptosis in human HepG2 cells assessed as early apoptotic cells at 1 uM after 48 hrs by annexin V FITC and propidium iodide staining based flow cytometric analysis (reference value: 2.89%); assay type: functional
HepG2 [18] = experiment: Induction of apoptosis in human HepG2 cells assessed as early apoptotic cells at 0.5 uM after 48 hrs by annexin V FITC and propidium iodide staining based flow cytometric analysis (reference value: 2.89%); assay type: functional
K562 [19] = experiment: Induction of apoptosis in human K562 cells assessed as decrease in livin protein expression at 1 uM after 24 hrs by chemiluminescence based apoptosis array method; assay type: functional, cell-based; method in brief: as §2
K562 [20] = experiment: Induction of cell cycle arrest in human K562 cells assessed as accumulation at G2 phase at 2 uM after 48 hrs by propidium iodide staining based flow cytometric analysis (reference value: 10.96 to 12.03%); assay type: functional
K562 [21] = experiment: Induction of cell cycle arrest in human K562 cells assessed as accumulation at G1 phase at 2 uM after 48 hrs by propidium iodide staining based flow cytometric analysis (reference value: 43.24 to 43.37%); assay type: functional
HepG2 [22] = experiment: Induction of apoptosis in human HepG2 cells assessed as viable cells at 0.5 uM after 48 hrs by annexin V FITC and propidium iodide staining based flow cytometric analysis (reference value: 93.5%); assay type: functional; conditions: read-out: Activity
HepG2 [23] = experiment: Induction of cell cycle arrest in human HepG2 cells assessed as accumulation at S phase at 1 uM after 48 hrs by propidium iodide staining based flow cytometric analysis (reference value: 33.22 to 33.58%); assay type: functional
HepG2 [24] = experiment: Induction of apoptosis in human HepG2 cells assessed as late apoptotic cells at 0.5 uM after 48 hrs by annexin V FITC and propidium iodide staining based flow cytometric analysis (reference value: 3.17%); assay type: functional
HepG2 [25] = experiment: Induction of cell cycle arrest in human HepG2 cells assessed as accumulation at G1 phase at 1 uM after 48 hrs by propidium iodide staining based flow cytometric analysis (reference value: 49.46 to 50.3%); assay type: functional
Method in brief: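 HepG2 cells were treated with 0, 0.50, 1.0 or 2.0 test agent for 48 h. Cells were washed in cold PBS and fixed in 70% ethanol at −20 °C overnight. DNA-content distribution was measured by flow cytometry. Mean ± SD, three independent experiments.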

K562 [26] = experiment: Induction of apoptosis in human K562 cells assessed as decrease in XIAP protein expression at 1 uM after 24 hrs by chemiluminescence based apoptosis array method; assay type: functional, cell-based; method in brief: as §2
HepG2 [27] = experiment: Induction of apoptosis in human HepG2 cells assessed as early apoptotic cells at 2 uM after 48 hrs by annexin V FITC and propidium iodide staining based flow cytometric analysis (reference value: 2.89%); assay type: functional

Compound C=C1C(=O)[C@]23[C@H](OC(=O)CCC(=O)OCCCCCCOc4ccc(-c5cc(=S)ss5)cc4)[C@H]1CC[C@H]2[C@@]12CO[C@@]3(O)[C@@H](O)[C@@H]1C(C)(C)CC[C@@H]2OC(C)=O has an Activity (K562 [1]) of 1.57%, an IC50 (K562 [2]) of 0.95 µM and a viability at 1 µM (K562 [3]) of 79.1%. The Activity (HepG2 [4]) was 37.6%, the Activity (K562 [5]) was 1.1% and the Activity (K562 [6]) was 27.29%. The Activity (HepG2 [7]) was “Dose-dependent effect”, the Activity (K562 [8]) was 10.32% and the Activity (K562 [9]) was “Dose-dependent effect”. For the same compound, the Activity (K562 [10]) was 8.38%, the Activity (HepG2 [11]) was 28.3% and the Activity (K562 [12]) was “Dose-dependent effect”. For the same compound, the Activity (K562 [13]) was “Active”, the Activity (K562 [14]) was “Dose-dependent effect” and the Activity (K562 [15]) was “Active”. It also gave an IC50 (L02) of 17.6 µM, an Activity (K562 [16]) of 11.07% and an Activity (HepG2 [17]) of 25.53%. For the same compound, the Activity (HepG2 [18]) was 10.52%, the Activity (K562 [19]) was “Active” and the Activity (K562 [20]) was 7.39%. The Activity (K562 [21]) was 29.97%, the viability at 0.5 µM (HepG2 [22]) was 76.7% and the Activity (HepG2 [23]) was 27.19%. The Activity (HepG2 [24]) was 10.09%, the Activity (HepG2 [25]) was 61.39% and the Activity (K562 [26]) was “Active”. It also gave an Activity (HepG2 [27]) of 26.44%.
